What was measured:
[1] = Zn2+ affinity by competition with colorimetric PAR assay; assay type: binding; conditions: for Kd: read-out: Kd,Zn2, PAR 100 μM, ZnSO4 10 μM, pH 7.5, 3 h at 25 °C
Procedure, shortened: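 The test compound was titrated into Chelex-100-treated 20 mM HEPES, 100 mM NaCl, pH 7.5, containing PAR 100 μM and ZnSO4 10 μM, then incubated 3 h at 25 °C. Zn2+ displacement from PAR was read as the fall in absorbance at 492 nm. Kd was estimated from the known PAR stability constant at pH 7.4.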

NDM-1 = NDM-1 (Klebsiella pneumoniae, UniProt C7C422); assay: In vitro enzyme inhibition assay, purified recombinant NDM-1; assay type: biochemical
Procedure, shortened: (§1)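 Purified recombinant enzyme at 4 nM was preincubated 5–10 min at RT with varying inhibitor concentrations. Buffer was 50 mM HEPES pH 7.5, 0.2% DMSO, 1% PEG 4000, with either 10 μM ZnSO4 or no zinc (Chelex-100-treated, 2 h, filtered). Reactions were started with nitrocefin (30 μM final, A490) or meropenem (50 μM final, A300) and followed 60 s. IC50 came from the linear portion of progress curves. Duplicates.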

[2] = system: E. coli expressing blaNDM-1; assay: Meropenem rescue concentration, antimicrobial susceptibility test; assay type: cell-based, Escherichia coli; conditions: for RC in MHB, NDM-1: rescue concentration at meropenem 2 μg/mL
Procedure, shortened: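 Checkerboard broth microdilution in Mueller–Hinton broth against E. coli carrying the plasmid-borne MBL gene. Meropenem used five 2-fold dilutions and the test compound six 2-fold dilutions, within 0.5–64 μg/mL; the test compound was dissolved in water or 50% methanol. Inoculum was adjusted to OD625 0.08–0.10, then diluted 200-fold. Incubation was 20 h static at 37 °C, read at OD600. RC is the compound concentration restoring susceptibility at meropenem 2 μg/mL. ≥2 replicates.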

[3] = system: K. pneumoniae ATCC 33495::pGDP2 (NDM-1); assay: Meropenem rescue and MIC, antimicrobial susceptibility test; assay type: cell-based, Klebsiella pneumoniae; conditions: rescue concentration at meropenem 2 μg/mL, MHB
[4] = system: A. baumannii ATCC 17978::pROTO2 (NDM-1); assay: as above; assay type: cell-based, Acinetobacter baumannii; conditions: rescue concentration at meropenem 2 μg/mL
IMP-7 = assay: In vitro enzyme inhibition assay, purified recombinant IMP-7; assay type: biochemical; conditions: read-out: IC50 IMP-7 - Zn; Zn2+-depleted (Chelex-100-treated) buffer
Procedure, shortened: as §1

VIM-2 = VIM-2 (Escherichia coli, UniProt Q5U7L7); assay: In vitro enzyme inhibition assay, purified recombinant VIM-2; assay type: biochemical
Procedure, shortened: as §1

E. coli BW25113 (WT) = assay: Cell penetration / intracellular accumulation assay; assay type: cell-based, Escherichia coli; conditions: 50 μM, wild-type E. coli
Procedure, shortened: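 E. coli BW25113 (wild type) cells were incubated with the test compound at 50 μM (reference chelator at 50 or 100 μM) for 10 min at 37 °C. Cells were spun through ice-cold silicone oil (12,000g, 2 min), resuspended in water and lysed by three freeze–thaw cycles. The debris pellet was extracted with MeOH. Pooled extracts were quantified by UPLC–Q-TOF targeted MS/MS against a calibration curve. Biological and technical triplicates.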

[5] = IC50 NDM-1 + Zn, Zn2+-supplemented (10 μM) buffer
[6] = IC50 NDM-1 - Zn, Zn2+-depleted (Chelex-100-treated) buffer

Sequence of NDM-1 (C7C422 29-270, looked up, species assumed): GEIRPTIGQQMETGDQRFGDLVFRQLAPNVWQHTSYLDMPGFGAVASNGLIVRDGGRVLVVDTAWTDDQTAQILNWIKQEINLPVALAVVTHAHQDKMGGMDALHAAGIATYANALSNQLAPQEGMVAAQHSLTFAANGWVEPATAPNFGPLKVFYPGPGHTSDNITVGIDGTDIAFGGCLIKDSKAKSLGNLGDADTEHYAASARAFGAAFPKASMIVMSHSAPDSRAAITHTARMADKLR

SMILES	Kd [1]	IC50 (NDM-1; [5])	IC50 (NDM-1; [6])	rescue concentration (RC), biological activity ([2]; meropenem 2 μg/mL, resistant E. coli, MBL not given)	RC in MHB, NDM-1 [2]	RC in MHB, K. pneumoniae ATCC 33495::pGDP2 (NDM-1) [3]	RC in MHB, A. baumannii ATCC 17978::pROTO2 (NDM-1) [4]	IC50 (IMP-7)	IC50 (VIM-2)	Zn2+ affinity (in words) ([1]; outside the detection range of the assay, estimated)	intracellular accumulation increase relative to AMA (E. coli BW25113 (WT))
N[C@@H](CN[C@@H](CN[C@@H](Cc1cccs1)C(=O)O)C(=O)O)C(=O)O [Compound 23, (S)-2-Amino-3-(((S)-1-carboxy-2-(((S)-1-carboxy-2-(thiophen-2-yl)ethyl)amino)ethyl)amino)propanoic Acid]	0.0042 ± 0.0025 µM	42.2 ± 4.1 µM	9.7 ± 1.7 µM	> 8 μg/mL	64 µg/mL	–	–	–	–	–	–
N[C@@H](CN[C@@H](CN[C@@H](Cc1ccc(O)cc1)C(=O)O)C(=O)O)C(=O)O [Compound 20, (S)-2-Amino-3-(((S)-1-carboxy-2-(((S)-1-carboxy-2-(4-hydroxyphenyl)ethyl)amino)ethyl)amino)propanoic Acid]	0.00064 ± 0.00017 µM	38 ± 1.8 µM	172 ± 1.5 µM	–	16 µg/mL	64 μg/mL	32 μg/mL	–	–	–	–
NC(Cc1ccc(O)cc1)C(=O)N[C@@H](CN[C@@H](CN[C@@H](CC(=O)O)C(=O)O)C(=O)O)C(=O)O (stereo in doubt) [Compound 2, ((S)-2-(((S)-2-((R)-2-Amino-3-(4-hydroxyphenyl)propanamido)-2-carboxyethyl)amino)-2-carboxyethyl)-L-aspartic Acid]	0.0014 ± 0.00056 µM	> 100 µM	> 500 µM	–	>64 µg/mL	–	–	–	–	–	–
N[C@@H](CN[C@@H](CN[C@@H](CC(=O)O)C(=O)O)CSc1ccccc1)C(=O)O [Compound 9, ((S)-2-(((S)-2-Amino-2-carboxyethyl)amino)-3-(phenylthio)propyl)-L-aspartic Acid]	0.0023 ± 0.0019 µM	58 ± 5 µM	> 500 µM	–	>64 µg/mL	–	–	–	–	–	–
N[C@@H](CN[C@@H](CNC(CS)C(=O)O)C(=O)O)C(=O)O (stereo in doubt) [Compound 11, (S)-2-Amino-3-(((S)-1-carboxy-2-(((S)-1-carboxy-2-mercaptoethyl)amino)ethyl)amino)propanoic Acid]	0.0002 ± 5e-05 µM	15.6 ± 0.2 µM	21.5 ± 0.8 µM	–	32 µg/mL	–	–	328 ± 15 µM	22 ± 1 µM	–	–
N=C(N)NCCC[C@H](NC[C@H](NC[C@H](N)C(=O)O)C(=O)O)C(=O)O [Compound 17, ((S)-2-(((S)-2-Amino-2-carboxyethyl)amino)-2-carboxyethyl)-L-arginine]	0.024 ± 0.006 µM	> 100 µM	> 1000 µM	–	>64 µg/mL	–	–	–	–	–	–
CN[C@@H](CN[C@@H](CN[C@@H](CC(=O)O)C(=O)O)C(=O)O)C(=O)O [Compound 3, ((S)-2-Carboxy-2-(((S)-2-carboxy-2-(methylamino)ethyl)amino) Ethyl)-L-aspartic Acid]	0.0087 ± 0.0009 µM	95.3 ± 3 µM	> 500 µM	–	–	–	–	–	–	–	–
N[C@@H](CN[C@@H](CN[C@H](C(=O)O)c1ccc(O)cc1)C(=O)O)C(=O)O [Compound 22, (S)-2-Amino-3-(((S)-1-carboxy-2-(((S)-carboxy(4-hydroxyphenyl)methyl)amino)ethyl)amino)propanoic Acid]	0.0095 ± 0.0065 µM	283 ± 27.4 µM	23 ± 3.6 µM	–	>64 µg/mL	–	–	–	–	–	–
N[C@@H](CN[C@@H](CN[C@@H](Cc1c[nH]cn1)C(=O)O)C(=O)O)C(=O)O [Compound 10, (S)-2-Amino-3-(((S)-1-carboxy-2-(((S)-1-carboxy-2-(1H-imidazol-4-yl)ethyl)amino)ethyl)amino)propanoic Acid]	–	21.7 ± 3.9 µM	173 ± 3.9 µM	–	8 µg/mL	8 μg/mL	4–8 μg/mL	> 500 µM	136 ± 5 µM	subpicomolar or lower	–
N[C@@H](CN[C@@H](CN[C@@H](CC(=O)O)C(=O)O)C(=O)O)CSc1ccccc1 [Compound 4]	0.0004 ± 7e-05 µM	12.5 ± 0.8 µM	150 ± 16 µM	–	8 µg/mL	8 μg/mL	8 μg/mL	32 ± 3.1 µM	246 ± 23 µM	–	1.5 fold
CC(C)(S)C(NC[C@H](NC[C@H](N)C(=O)O)C(=O)O)C(=O)O (stereo in doubt) [Compound 14, (R)-2-(((S)-2-(((S)-2-Amino-2-carboxyethyl)amino)-2-carboxyethyl)amino)-3-mercapto-3-methylbutanoic Acid]	0.0026 ± 0.0004 µM	112 ± 4.8 µM	185 ± 7.8 µM	–	32 µg/mL	–	–	> 500 µM	246 ± 17 µM	–	–
N[C@@H](CN[C@@H](CNC(CS)C(=O)O)C(=O)O)C(=O)O (stereo in doubt) [Compound 12, (S)-2-Amino-3-(((S)-1-carboxy-2-(((R)-1-carboxy-2-mercaptoethyl)amino)ethyl)amino)propanoic Acid]	0.0044 ± 0.0018 µM	404 ± 18.2 µM	5.8 ± 0.5 µM	–	32 µg/mL	–	–	–	–	–	–
Cc1ccc(SC[C@@H](N)CN[C@@H](CN[C@@H](CC(=O)O)C(=O)O)C(=O)O)cc1 [Compound 5, ((S)-2-(((S)-2-Amino-3-(P-tolylthio)propyl)amino)-2-carboxyethyl)-L-aspartic Acid]	0.0014 ± 0.00056 µM	104 ± 2 µM	97.2 ± 34.2 µM	–	32 µg/mL	–	–	–	–	–	–
N[C@@H](CN[C@@H](CN[C@@H](CC(=O)O)C(=O)O)C(=O)O)CSCCO [Compound 8, ((S)-2-(((S)-2-Amino-3-((2-hydroxyethyl)thio)propyl)amino)-2-carboxyethyl)-L-aspartic Acid]	0.06 ± 0.013 µM	> 250 µM	> 500 µM	–	64 µg/mL	–	–	–	–	–	–
NC(=O)C[C@H](NC[C@H](NC[C@H](N)C(=O)O)C(=O)O)C(=O)O [Compound 16, ((S)-2-(((S)-2-Amino-2-carboxyethyl)amino)-2-carboxyethyl)-L-asparagine]	0.001 ± 0.0001 µM	18.3 ± 0.7 µM	> 1000 µM	–	16 µg/mL	32 μg/mL	16 μg/mL	–	–	–	–
N[C@@H](CN[C@@H](CN[C@@H](CO)C(=O)O)C(=O)O)C(=O)O [Compound 19, (S)-2-Amino-3-(((S)-1-carboxy-2-(((S)-1-carboxy-2-hydroxyethyl)amino)ethyl)amino)propanoic Acid]	0.0045 ± 0.00175 µM	80 ± 0.7 µM	> 1000 µM	–	32 µg/mL	–	–	–	–	–	–
N[C@@H](CN[C@@H](CN[C@@H](CCS)C(=O)O)C(=O)O)C(=O)O [Compound 13, ((S)-2-(((S)-2-Amino-2-carboxyethyl)amino)-2-carboxyethyl)-L-homocysteine]	–	> 100 µM	> 1000 µM	–	64 µg/mL	–	–	–	–	–	–
N[C@@H](CN[C@@H](CN[C@@H](Cc1ccc(OP(=O)(O)O)cc1)C(=O)O)C(=O)O)C(=O)O (mixture of isomers) [Compound 21, (S)-2-Amino-3-(((S)-1-carboxy-2-(((S)-1-carboxy-2-(4-(phosphonooxy)phenyl)ethyl)amino)ethyl)amino)propanoic Acid]	0.0108 ± 0.0081 µM	54 ± 5.6 µM	25.1 ± 8.3 µM	–	64 µg/mL	–	–	–	–	–	–
CCCSC[C@@H](N)CN[C@@H](CN[C@@H](CC(=O)O)C(=O)O)C(=O)O [Compound 7, ((S)-2-(((S)-2-Amino-3-(propylthio)propyl)amino)-2-carboxyethyl)-L-aspartic Acid]	0.109 ± 0.04 µM	29.2 ± 1 µM	> 500 µM	–	>64 µg/mL	–	–	–	–	–	–
NCC(=O)N[C@@H](CN[C@@H](CN[C@@H](CC(=O)O)C(=O)O)C(=O)O)C(=O)O [Compound 1, ((S)-2-(((S)-2-(2-Aminoacetamido)-2-carboxyethyl)amino)-2-carboxyethyl)-L-aspartic Acid]	0.0199 ± 0.0032 µM	> 100 µM	> 500 µM	–	>64 µg/mL	–	–	–	–	–	–
